Columns and labels:
MS2 coat protein [1] = experiment: apparent Kd, MS2 coat protein; higher = weaker binding; RNA-MaP array; theophylline 2 mM where present
In short: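 Binding was read on Illumina sequencing-chip clusters where stalled E. coli RNA polymerase had transcribed each design. A titration of SNAP-549-labelled MS2 coat protein began at 0.7 or 1.5 nM and doubled to 3 µM, once without ligand and once with constant ligand, in 100 mM Tris-HCl pH 7.5, 80 mM KCl, 4 mM MgCl2, BSA, DTT, yeast tRNA and Tween-20. The apparent Kd is the median of filtered per-cluster binding-curve fits, based on green signal normalised to red-channel RNA signal and control-cluster median Fmax.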

MS2 coat protein [2] = experiment: apparent Kd, MS2 coat protein; higher = weaker binding; RNA-MaP array
In short: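 Designs measured on fewer than 10 clusters were excluded from the data. The rest were RNAs transcribed from sequenced DNA templates on an Illumina sequencing chip and incubated at room temperature, with or without input ligand, with fluorescently labeled MS2 coat protein at 1.5 nM to 3 μM for 0.8–1.5 h at the lowest to 10–20 min at the highest concentrations. Apparent Kd is the median of the per-cluster binding-curve fits.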

[3] = designed as: ON switch for theophylline, no ligand
[4] = ligand present: theophylline, designed as: ON switch for theophylline
[5] = designed as: OFF switch for theophylline, no ligand
[6] = ligand present: theophylline, designed as: OFF switch for theophylline
[7] = designed as: ON switch for tryptophan, no ligand
[8] = ligand present: tryptophan, designed as: ON switch for tryptophan
[9] = designed as: OFF switch for flavin mononucleotide, no ligand
[10] = ligand present: flavin mononucleotide, designed as: OFF switch for flavin mononucleotide
[11] = designed as: ON switch for flavin mononucleotide, no ligand
[12] = ligand present: flavin mononucleotide, designed as: ON switch for flavin mononucleotide
[13] = designed as: OFF switch for tryptophan, no ligand
[14] = ligand present: tryptophan, designed as: OFF switch for tryptophan

Sequence	apparent Kd (MS2 coat protein [2]; [9])	apparent Kd (MS2 coat protein [2]; [10])	further results
GGGUAUGAUCCGGAUACCAGCGAACAUGAGGAUCACCCAUGUGACCUAAGAUAGGCUAAACGCCCUUGGCAGCCGAGAUUGCGUU			apparent Kd (MS2 coat protein [1]; [3]): 48.4 nM; apparent Kd (MS2 coat protein [1]; [4]): 31.5 nM
AGCGAGAUCCGUGAUACCAGCUACAUGAGGAUCACCCAUGUGAGCGCGAAAGUGCUGUGUAGCCCUUGGCAGCACAGUGGAUCUC			apparent Kd (MS2 coat protein [1]; [5]): 10 nM; apparent Kd (MS2 coat protein [1]; [6]): 43.2 nM
CAGAGCUACCGGGAUACCAGAAAUGGUAUUCCUUAAUUUCUUACAUGAGGAUCACCCAUGUUCCCUUGGCAGCUUGGUAGCUCUG			apparent Kd (MS2 coat protein [1]; [5]): 86.4 nM; apparent Kd (MS2 coat protein [1]; [6]): 385 nM
AAUAAUCUAGGUGAUACCAGCUCAACAUGAGGAUCACCCAUGUACUCAUGUAGAGUUGAGAGCCCUUGGCAGCACCUAGAUAAUA			apparent Kd (MS2 coat protein [1]; [3]): 553 nM; apparent Kd (MS2 coat protein [1]; [4]): 74.9 nM
UUAGAUAUGACAGAUACCAGCGUGUUGUAGAACAUGAGGAUCACCCAUGUAGUGAUCAAGCGCCCUUGGCAGCUGGUAUGUUUGG			apparent Kd (MS2 coat protein [1]; [3]): 170 nM; apparent Kd (MS2 coat protein [1]; [4]): 221 nM
UCCCUACCGUCGGCCGCCACUGGGUCAUACAGUUCGUAACUACAUGAGGAUCACCCAUGUGCAGCCAGGACCGGGACGCGCCUUG			apparent Kd (MS2 coat protein [2]; [7]): 177 nM; apparent Kd (MS2 coat protein [2]; [8]): 106 nM
CGCGAGACGGCGGCCGCCACUUGUUGUUGGAAACUCGAGUUACAUGAGGAUCACCCAUGUCCUUAAAGGACCGGGCCGUAAGUAA			apparent Kd (MS2 coat protein [2]; [7]): 226 nM; apparent Kd (MS2 coat protein [2]; [8]): 164 nM
UGGGUUACCUCAGGAUAUCGCCUUGUACAUGAGGAUCACCCAUGUAGUAUCGGCCGUGUGUGCAUCGAGAAGGGAGUAACCUUC	75.2 nM	53.5 nM	
AGAUCCUAAGUAAGGAUAUACCUCGCACACAAGUCGUAGAAGGUACAUGAGGAUCACCCAUGUAGGAAAGUACU	12.4 nM	15.3 nM	
CAUACAUAACAUGAGGAUCACCCAUGUGACUCACUCUGAAAGCAGGAUAUAUUCGGUAAGCUACGAUAGAAGGGCUAUGCGUAA	42.2 nM	31.3 nM	
GGUCCAAUAGGAUAUACAUGAGGAUCACCCAUGUAAUGGAAGCUCGGGUUUUGGUACUGUAGAAGGAUUGGGAC	25.8 nM	40.9 nM	
GUAAAACUGUAAGGAUAUGAUGAACUUUAACCCUCAGAAGGAACACCACAUGAGGAUCACCCAUGUUAGGAAAGCAACUUGUUG			apparent Kd (MS2 coat protein [2]; [11]): 14.1 nM; apparent Kd (MS2 coat protein [2]; [12]): 13.8 nM
AAAGACGACCAGAAGGAGCCGCCACAUGAGGAUCACCCAUGUAUGCAAAGAUAACUGGGUUAACGCUAGGAUAUGGUGGAGAAA	63.5 nM	44.1 nM	
CGGCUCAUAAUGGAUACCAGUCCAGCAUAGAAACCUUGACACAUGAGGAUCACCCAUGUUGACCCUUGGCAGCCAUUGAUCAUAC			apparent Kd (MS2 coat protein [2]; [5]): 22.4 nM; apparent Kd (MS2 coat protein [2]; [6]): 133 nM
CCUGGACAUGAGGAUCACCCAUGUGAGGAUACCAGAUAUCCUGAUAUCCCUUGGCAGCCUCAUUACUUCGCAUUACCGAAACUUC			apparent Kd (MS2 coat protein [2]; [3]): 103 nM; apparent Kd (MS2 coat protein [2]; [4]): 249 nM
GAUUAAAAGAUAGGAUAUUUUGAAAUCGUCACAUGAGGAUCACCCAUGUAUGGCCUGGGCAAUCAAAAGAAGGAUCUUUCUGAU	11.2 nM	6.84 nM	
ACGAGAGCCCAGAAGGACACGGGAUACUCACAAGCAUUCUGGACAUGAGGAUCACCCAUGUGUAUGUAGGAUAUGGGAGUUGCG			apparent Kd (MS2 coat protein [2]; [11]): 31 nM; apparent Kd (MS2 coat protein [2]; [12]): 15.2 nM
GGAACGAUCACUUCUUUAUCUAAGGCGGAUACCAGUCCUCGGUUUGACCCUUGGCAGCCGACAACAUGAGGAUCACCCAUGUUCU			apparent Kd (MS2 coat protein [2]; [5]): 15.6 nM; apparent Kd (MS2 coat protein [2]; [6]): 20.4 nM
CAAGGGAAUACAGGAUAUUGCUGGAGUUGGGCGAGACAUGAGGAUCACCCAUGUUAUGCUAUAGUCAAGAAGGGUAUCUCGAGG	18.5 nM	13 nM	
CCUCGGCCAUCAGGAUAUCAUUCUCCGAUGCGGAACAUGAGGAUCACCCAUGUUGGGUACCCGUGUGAGAAGGGAUGCGUACGG	74.3 nM	62.2 nM	
GUGAUGCCUUACACAUGAGGAUCACCCAUGUGGUGUAAGCGUAGAAGGUGAAUAUAUUCCAUAGUCAAGGAUAUACGAACAAUC	12.2 nM	11.5 nM	

Sequence	apparent Kd (MS2 coat protein [2]; [9])	apparent Kd (MS2 coat protein [2]; [10])	further results
GCCUCGAACUCAGGAUAUCAGAGAGGUUGCCGCUGAGAAGGGAGACAUGAGGAUCACCCAUGUACAGUCAUGACCGUCGAGUUG			apparent Kd (MS2 coat protein [2]; [11]): 65.8 nM; apparent Kd (MS2 coat protein [2]; [12]): 84 nM
AUGAAAAGUACAGGAUAUAUAUAAACACAAAACGGACAUGAGGAUCACCCAUGUUGACGUUGUCAAUAGAAGGGUACCAACACA			apparent Kd (MS2 coat protein [2]; [11]): 26.1 nM; apparent Kd (MS2 coat protein [2]; [12]): 10.7 nM
GGAGUGUGAGGAUAUGACGCGCCAGGCACACUUGAAUGCGCUCAGAAGGCACAUGAGGAUCACCCAUGUAAGCA	8.29 nM	13.3 nM	
AGCUCGUAGACAUGAGGAUCACCCAUGUAGAUCAAGAAAUUCAAGGAUAUUGGGAGUAAGCCGUGCAAGAAGGUGAGACUAGAU			apparent Kd (MS2 coat protein [2]; [11]): 57 nM; apparent Kd (MS2 coat protein [2]; [12]): 45.2 nM
CGUCUGUGAGGAUAUGGUCGAGGUUGGUGAAUUACUUACAUCCAGAAGGCACAUGAGGAUCACCCAUGUACAUC	10.5 nM	13.8 nM	
UGAGAAGUAGGAUAUAAGUACACCUACAUGAGGAUCACCCAUGUACCUAACGUAGCCGAUUUAGAAGGACUGUCAA	58.7 nM	35.5 nM	
ACGUUCGCGGUAUCCAACCGGUUGUACAAACGAGGACCGGUACGGCCGCCACUCGUGAUUGUACAUGAGGAUCACCCAUGUGGCA			apparent Kd (MS2 coat protein [2]; [13]): 17.6 nM; apparent Kd (MS2 coat protein [2]; [14]): 17.2 nM
CCGCCUCGCGUCAGGAUAUGUAACAAUUGUCAAAUACAGAAGGGACAUGAGGAUCACCCAUGUUUACAUACCAA	18 nM	42.2 nM	
CAUACGCCGCAGAAGGAGUCGAGUCCGUUUCAACUAGGAUAUGCCAGAACAUGAGGAUCACCCAUGUUGCGGGUGCAGCUCAAU	37.8 nM	38.9 nM	
CUCUUGGCCGCAGUACGUUUAUAGACCUAUCGAGGACCGGUACGGCCGCCACUCGGUUAGUCACAUGAGGAUCACCCAUGUGUCC			apparent Kd (MS2 coat protein [2]; [13]): 17.7 nM; apparent Kd (MS2 coat protein [2]; [14]): 29.9 nM
UAGCGACAUGAGGAUCACCCAUGUGAGGAUAUGAAGUCUAUAACACAAGCUAAUGAAGACAGAAGGCACAUGAG	66.8 nM	59.3 nM	
ACUUACGGAAAGAAGGAGGGACAGUCACGGCGGGCGGACCACAUGAGGAUCACCCAUGUGCGAGCCUAGGAUAUUUAGGGUAGC	7.19 nM	7.23 nM	
ACCGUGUCAGGAUAUCGGGUAUUCUUCCGUAUAAUACCAGCCGAGAAGGGACAUGAGGAUCACCCAUGUGGACA	33.2 nM	57.8 nM	
CCAUGUAAUGUAAGGAUAUUCCAGGUAAUUACUUUGAAGAAGGUACAUGAGGAUCACCCAUGUGGAAACGAAUG	18.6 nM	64.5 nM	
UUCUUUGACGAGAAGGUCUCAACAUGAGGAUCACCCAUGUGAAUUAAUGGAACCAGGCCUGUUUAGAAGGAUAUCGCGGGAGUU	10.9 nM	13.8 nM	
GAAAUACAUGAGGAUCACCCAUGUCAGGAUAUCGGUGAGAAAGAGCAUCUCUGCGGCCCGAGAAGGGACACAGG	64.5 nM	51.8 nM	
GUAAACGCCACAGGAUAUUGGCAGAAUAAGGAGCAAGAAGGGUGGGAUAGAAUCACGUGAACAUGAGGAUCACCCAUGUGUGGA			apparent Kd (MS2 coat protein [2]; [11]): 55.3 nM; apparent Kd (MS2 coat protein [2]; [12]): 38 nM
UAGCGACAUGAGGAUCACCCAUGUCCCGGCUACUAAGGAUAUGCAGUGAUUGAAAGGAAGGCAGAAGGUAGUGCAG			apparent Kd (MS2 coat protein [2]; [11]): 25.3 nM; apparent Kd (MS2 coat protein [2]; [12]): 12.7 nM
GCCCUGUGACUAGGAUAUGCCGGGAAACACAUCGCAGAAGGAGUCCACUCAUGUCGACAUGAGGAUCACCCAUGUACCAGGGUU	40.6 nM	29.9 nM	
UUAGCACAUGAGGAUCACCCAUGUCUCGAUACCAGAUAAGUUCCGAUCCCUUGGCAGCGACAAGCUUGCAAACUGCGACUAUUCU			apparent Kd (MS2 coat protein [2]; [3]): 24.7 nM; apparent Kd (MS2 coat protein [2]; [4]): 25 nM

From the EternaBench riboswitch data
